According to publication PMC11451940 (RSC Medicinal Chemistry, 2024):
≈ marks a conversion by molar mass, not a printed value. Where “and” joins values, the source holds several entries; their conditions need not be identical. Identical values can stand only once. Like-named read-outs stand apart in the source and are kept apart here.

How the values were obtained:
[1] = tested on: A2780 cells (human ovarian carcinoma); experiment: MTT in vitro cytotoxicity, A2780; assay type: cell-based
In short: (§1)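 MTT assay on ATCC human lines cultured per supplier instructions: A2780, A2780R, MCF-7, PC-3, A549, HOS and normal foetal fibroblast MRC-5. Exposure was 24 h for all lines; A2780 was also tested at 48 and 72 h. IC50 came from dose–response curves, given ± SD from triplicate experiments. Selectivity index = IC50(MRC-5)/IC50(A2780).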

[2] = tested on: A2780R cells (cisplatin-resistant ovarian carcinoma); experiment: MTT in vitro cytotoxicity, A2780R; assay type: cell-based, human; conditions: read-out: IC50 ± SD, A2780R
In short: as §1

[3] = tested on: MRC-5 cells (human foetal fibroblasts); experiment: MTT in vitro cytotoxicity, normal MRC-5; assay type: cell-based; conditions: for IC50: read-out: IC50 ± SD, MRC-5
In short: as §1

[4] = tested on: A549 cells (lung adenocarcinoma); experiment: MTT in vitro cytotoxicity, A549; assay type: cell-based, human; conditions: read-out: IC50 ± SD, A549
In short: as §1

[5] = tested on: PC-3 cells (prostate adenocarcinoma); experiment: MTT in vitro cytotoxicity, PC-3; assay type: cell-based, human; conditions: read-out: IC50 ± SD, PC-3
In short: as §1

[6] = tested on: MCF-7 cells (breast adenocarcinoma); experiment: MTT in vitro cytotoxicity, MCF-7; assay type: cell-based, human; conditions: read-out: IC50 ± SD, MCF-7
In short: as §1

[7] = tested on: HOS cells (bone osteosarcoma); experiment: MTT in vitro cytotoxicity, HOS; assay type: cell-based, human; conditions: read-out: IC50 ± SD, HOS
In short: as §1

[8] = tested on: 3T3; conditions: 72 h of incubation; cited from earlier work
[9] = tested on: PC3; conditions: 72 h of incubation; cited from earlier work
[10] = tested on: HeLa; conditions: 72 h of incubation; cited from earlier work
[11] = tested on: HL60 cells; conditions: read-out: IC50 on HL60 cells; 48 h of incubation; cited from earlier work
[12] = read-out: IC50 ± SD, A2780, 72 h, 72 h incubation time, MTT

N.N.[Cl][Pt][Cl] [Cisplatin]
IC50 ([1]; read-out: IC50 ± SD, A2780, 48 h, 48 h incubation time, MTT): 6.5 ± 3.2 µM
IC50 [1, 12]: 3.7 ± 0.2 µM
IC50 ([1]; read-out: IC50 ± SD, A2780, 24 h of incubation, MTT): 15.2 µM and 15.4 µM
IC50 ([2]; 24 h of incubation, MTT): 42.7 ± 3.8 µM
SI, selectivity index expressed as IC50(MRC-5)/IC50(A2780) ([3]; 24 h of incubation): 3.0
SI, selectivity index expressed as IC50(MRC-5)/IC50(A2780) ([3]; 24 h of incubation, listed as cisplatin): ≈ 3
IC50 ([3]; 24 h of incubation, MTT, normal cells): 46.1 ± 2.4 µM
IC50 ([4]; 24 h of incubation, MTT): > 50 µM
IC50 ([5]; 24 h of incubation, MTT): > 50 µM
IC50 ([6]; 24 h of incubation, MTT): 37 ± 2.2 µM
IC50 ([7]; 24 h of incubation, MTT): > 50 µM

CC(C)=CCC1=C(O)C(=O)c2ccccc2C1=O [Lapachol, 2-hydroxy-3-(3-methylbut-2-en-1-yl)naphthalene-1,4-dione]
IC50 ([1]; Homo sapiens, A2780, 24 h, read-out: IC50 ± SD, A2780, 24 h of incubation, MTT): > 50 µM
IC50 [1, 12]: 6.4 ± 0.8 µM
IC50 ([2]; Homo sapiens, 24 h): > 50 µM
IC50 on 3T3 [8]: 6.15 µg/mL (≈ 25.4 µM)
IC50 ([3]; Homo sapiens, MRC5, 24 h): > 50 µM
IC50 ([4]; Homo sapiens, A549, 24 h): > 50 µM
IC50 ([5]; Homo sapiens, PC-3, 24 h): > 50 µM
IC50 ([6]; Homo sapiens, MCF7, 24 h): > 50 µM
IC50 ([7]; Homo sapiens, HOS, 24 h): > 50 µM
IC50 on PC3 [9]: 20.51 µg/mL (≈ 84.7 µM)
IC50 on HeLa [10]: 19.04 µg/mL (≈ 78.6 µM)
IC50 [11]: 25 µM
